Measured values: ChEMBL document CHEMBL4229397, “N-(7-Cyano-6-(4-fluoro-3-(2-(3-(trifluoromethyl)phenyl)acetamido)phenoxy)benzo[d]thiazol-2-yl)cyclopropanecarboxamide (TAK632) Promotes Inhibition of BRAF through the Induction of Inhibited Dimers” (J Med Chem, 2018)
The source made the active and inactive calls. The calls are words filed in the database; no cut-off is given here.

Legend:
[1] = target: Serine/threonine-protein kinase B-raf (Homo sapiens, UniProt P15056, V600E); experiment: Inhibition of N-terminal 6x-His-tagged BRAF V600E mutant (unknown origin) expressed in baculovirus infected Sf9 insect cells co-expressing mouse p50cdc37 using C-terminal His-tagged/N-terminal GST-tagged full length human MEK1 as substrate after 1 hr by ELISA
Method in brief: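 ELISA: GST-MEK1 bound to glutathione-coated plate 1 h, room temperature. Insect-cell His-BRAF V600E (1:1000 dilution) preincubated with inhibitor 1 h, room temperature, then reacted with 100 μM ATP in 50 mM HEPES pH 7.0, 200 mM NaCl, 20 mM MgCl2, 30 min, 37 °C. Anti-pMEK S217/S221, HRP secondary, chemiluminescence. Duplicate or triplicate, min–max normalized, log(inhibitor)-response IC50.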

[2] = target: T1, Serine/threonine-protein kinase B-raf (Homo sapiens, UniProt P15056); experiment: Inhibition of N-terminal 6x-His-tagged BRAF kinase domain (unknown origin) expressed in baculovirus infected Sf9 insect cells co-expressing mouse p50cdc37 using C-terminal His-tagged/N-terminal GST-tagged full length human MEK1 as substrate after 1 hr by ELISA
Method in brief: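 His-tagged BRAF kinase domain (residues 442–724, WT or V600E) was preincubated with inhibitor 1 h at room temperature in 50 mM HEPES pH 7.0, 50 mM NaCl. It was then added to GST-MEK1 bound on glutathione plates, with 100 μM ATP final in 50 mM HEPES pH 7.0, 200 mM NaCl, 20 mM MgCl2, for 30 min at 37 °C. Phospho-MEK (S217/S221) was read by chemiluminescent ELISA. Curves run in duplicate/triplicate, min–max normalized, IC50 from log(inhibitor)–response fit.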

[3] = target: T1, Serine/threonine-protein kinase B-raf; experiment: Induction of N-terminal 6x-His-tagged BRAF (unknown origin) dimer formation expressed in baculovirus infected Sf9 insect cells co-expressing mouse p50cdc37 at 15 uM by sedimentation velocity method
[4] = target: T1, Serine/threonine-protein kinase B-raf; experiment: Induction of N-terminal 6x-His-tagged BRAF (unknown origin) dimer formation expressed in baculovirus infected Sf9 insect cells co-expressing mouse p50cdc37 at 200 uM measured after trypsin digestion for 30 mins by coomassie blue staining-based SDS-PAGE method
[5] = system: Serine/threonine-protein kinase B-raf (Homo sapiens), P15056 [V600E]; experiment: Induction of N-terminal 6x-His-tagged BRAF V600E mutant (unknown origin) dimer formation expressed in baculovirus infected Sf9 insect cells co-expressing mouse p50cdc37 at 10 uM by sedimentation velocity method
[6] = target: T1, Serine/threonine-protein kinase B-raf; experiment: Induction of N-terminal 6x-His-tagged BRAF (unknown origin) dimer formation expressed in baculovirus infected Sf9 insect cells co-expressing mouse p50cdc37 assessed as melting temperature at 125 uM by differential scanning calorimetric method
[7] = system: Serine/threonine-protein kinase B-raf (Homo sapiens), P15056 [V600E]; experiment: Induction of N-terminal 6x-His-tagged BRAF V600E mutant (unknown origin) dimer formation expressed in baculovirus infected Sf9 insect cells co-expressing mouse p50cdc37 at 20 uM by sedimentation velocity method
[8] = target: T1, Serine/threonine-protein kinase B-raf; experiment: Induction of N-terminal 6x-His-tagged BRAF (unknown origin) dimer formation expressed in baculovirus infected Sf9 insect cells co-expressing mouse p50cdc37 assessed as melting temperature at 75 uM by differential scanning calorimetric method (reference value: 37.84 degC)
[9] = target: T1, Serine/threonine-protein kinase B-raf; experiment: Induction of N-terminal 6x-His-tagged BRAF (unknown origin) dimer formation expressed in baculovirus infected Sf9 insect cells co-expressing mouse p50cdc37 assessed as melting temperature at 250 uM by differential scanning calorimetric method (reference value: 37.84 degC)

Serine/threonine-protein kinase B-raf (Homo sapiens), P15056 [V600E], sequence (P15056 whole entry V600E): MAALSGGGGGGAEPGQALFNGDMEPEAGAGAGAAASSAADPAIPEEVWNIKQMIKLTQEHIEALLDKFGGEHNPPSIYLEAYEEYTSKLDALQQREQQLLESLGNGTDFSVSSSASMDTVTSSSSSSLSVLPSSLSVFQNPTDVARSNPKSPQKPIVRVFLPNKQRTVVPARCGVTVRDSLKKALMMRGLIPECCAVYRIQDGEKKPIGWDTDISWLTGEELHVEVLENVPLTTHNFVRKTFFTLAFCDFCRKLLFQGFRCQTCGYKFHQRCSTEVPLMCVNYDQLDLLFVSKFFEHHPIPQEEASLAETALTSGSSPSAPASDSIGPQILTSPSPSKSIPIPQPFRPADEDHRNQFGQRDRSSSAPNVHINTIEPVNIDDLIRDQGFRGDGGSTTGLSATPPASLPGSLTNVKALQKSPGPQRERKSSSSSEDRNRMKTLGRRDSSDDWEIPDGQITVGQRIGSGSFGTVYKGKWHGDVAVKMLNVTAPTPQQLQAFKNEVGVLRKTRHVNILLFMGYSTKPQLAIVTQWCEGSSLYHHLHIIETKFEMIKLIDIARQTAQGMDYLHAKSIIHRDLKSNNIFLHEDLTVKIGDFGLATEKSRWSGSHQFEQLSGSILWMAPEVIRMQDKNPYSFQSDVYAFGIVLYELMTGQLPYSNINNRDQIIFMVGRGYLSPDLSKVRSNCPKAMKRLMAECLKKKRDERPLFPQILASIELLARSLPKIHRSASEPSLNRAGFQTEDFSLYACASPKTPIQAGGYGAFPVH
Serine/threonine-protein kinase B-raf (Homo sapiens, UniProt P15056, V600E), sequence (P15056 2-766 V600E limits assumed): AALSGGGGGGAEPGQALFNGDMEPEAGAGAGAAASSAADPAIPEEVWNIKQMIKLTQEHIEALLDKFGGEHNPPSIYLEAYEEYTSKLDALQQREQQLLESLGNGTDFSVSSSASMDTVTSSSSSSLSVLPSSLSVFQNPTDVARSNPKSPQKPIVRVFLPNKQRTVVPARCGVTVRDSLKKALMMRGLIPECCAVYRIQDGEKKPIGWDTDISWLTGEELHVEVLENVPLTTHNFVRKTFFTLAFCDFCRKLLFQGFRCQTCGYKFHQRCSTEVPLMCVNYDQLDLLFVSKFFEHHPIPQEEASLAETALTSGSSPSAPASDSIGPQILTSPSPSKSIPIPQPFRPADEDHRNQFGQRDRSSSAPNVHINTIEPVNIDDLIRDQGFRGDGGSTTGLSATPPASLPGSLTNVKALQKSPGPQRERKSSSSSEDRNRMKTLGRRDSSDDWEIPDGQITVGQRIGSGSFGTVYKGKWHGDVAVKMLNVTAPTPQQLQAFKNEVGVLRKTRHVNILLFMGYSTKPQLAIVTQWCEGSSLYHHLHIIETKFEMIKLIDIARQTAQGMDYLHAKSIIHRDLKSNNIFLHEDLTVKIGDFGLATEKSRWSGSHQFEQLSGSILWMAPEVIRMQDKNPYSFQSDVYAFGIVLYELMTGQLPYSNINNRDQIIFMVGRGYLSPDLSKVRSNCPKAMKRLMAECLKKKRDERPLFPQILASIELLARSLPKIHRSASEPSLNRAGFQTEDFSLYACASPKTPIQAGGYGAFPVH
T1 sequence (P15056 whole entry, the tested form may be a part): as the sequence (P15056 whole entry V600E) above, with E600V counted along it

Structure (SMILES) | IC50 [1] | IC50 [2] | Activity [3] | Activity [4] | Activity [5] | Tm [6] | Activity [7] | Tm [8] | Tm [9]
N#Cc1c(Oc2ccc(F)c(NC(=O)Cc3cccc(C(F)(F)F)c3)c2)ccc2nc(NC(=O)COCCOCCOCCOCCOCCOCCOCC(=O)Nc3nc4ccc(Oc5ccc(F)c(NC(=O)Cc6cccc(C(F)(F)F)c6)c5)c(C#N)c4s3)sc12 | 352 nM | 732 nM | – | – | – | – | – | – | –
N#Cc1c(Oc2ccc(F)c(NC(=O)Cc3cccc(C(F)(F)F)c3)c2)ccc2nc(NC(=O)C3CC3)sc12 | 4.46 nM | 3.23 to 7.11 nM | Active | Active | Active | 68.7 °C | – | – | –
N#Cc1c(Oc2ccc(F)c(NC(=O)Cc3cccc(C(F)(F)F)c3)c2)ccc2nc(NC(=O)COCCOCCOCCOCCOCC(=O)Nc3nc4ccc(Oc5ccc(F)c(NC(=O)Cc6cccc(C(F)(F)F)c6)c5)c(C#N)c4s3)sc12 | 73.8 nM | 85.5 to 90.2 nM | – | – | – | – | inactive | – | –
COCCOCC(=O)Nc1nc2ccc(Oc3ccc(F)c(NC(=O)Cc4cccc(C(F)(F)F)c4)c3)c(C#N)c2s1 | – | 5.75 nM | – | – | – | – | – | – | –
N#Cc1c(Oc2ccc(F)c(NC(=O)Cc3cccc(C(F)(F)F)c3)c2)ccc2nc(NC(=O)COCCOCCOCCOCC(=O)Nc3nc4ccc(Oc5ccc(F)c(NC(=O)Cc6cccc(C(F)(F)F)c6)c5)c(C#N)c4s3)sc12 | 168 nM | 616 nM | – | – | – | – | – | – | –
CCCS(=O)(=O)Nc1ccc(F)c(C(=O)c2c[nH]c3ncc(-c4ccc(Cl)cc4)cc23)c1F | – | – | inactive | inactive | – | – | – | – | –
N#Cc1c(Oc2ccc(F)c(NC(=O)Cc3cccc(C(F)(F)F)c3)c2)ccc2nc(NC(=O)COCC(=O)Nc3nc4ccc(Oc5ccc(F)c(NC(=O)Cc6cccc(C(F)(F)F)c6)c5)c(C#N)c4s3)sc12 | 421 nM | 537 nM | – | – | – | – | – | – | –
N#Cc1c(Oc2ccc(F)c(NC(=O)Cc3cccc(C(F)(F)F)c3)c2)ccc2nc(NC(=O)COCCOCCOCC(=O)Nc3nc4ccc(Oc5ccc(F)c(NC(=O)Cc6cccc(C(F)(F)F)c6)c5)c(C#N)c4s3)sc12 | 73.9 nM | 87.2 to 132 nM | inactive | inactive | inactive | 38.7 to 59.6 °C | inactive | 38.4 to 58.6 °C | 40.1 to 62.6 °C
N#Cc1c(Oc2ccc(F)c(NC(=O)Cc3cccc(C(F)(F)F)c3)c2)ccc2nc(NC(=O)COCCOCCOCC(=O)Nc3nccs3)sc12 | – | 20.3 nM | – | Active | – | 63.3 °C | – | – | –
